The record followed here is ChEMBL document CHEMBL1154727, “Cytotoxic activity of 3-(5-phenyl-3H-[1,2,4]dithiazol-3-yl)chromen-4-ones and 4-oxo-4H-chromene-3-carbothioic acid N-phenylamides” (Eur J Med Chem, 2010).

In experiment [1] the test system is PC-3. Briefly: Growth inhibition of human PC3 cells after 48 hrs by sulforhodamine B assay. Format: functional, cell-based. The following applies: PC-3, 48 h. The gist of the method:
(§1)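 Cells kept in RPMI-1640 with 10% FBS, penicillin and streptomycin; trypan blue viability check beforehand. Seeded at 1 × 10^4 cells/well, 24 h at 37 °C, 5% CO2, then treated in quadruplicate for 48 h. Compounds diluted in medium with 50 µg/ml gentamycin; single test level 100 µM. TCA fixation at 4 °C for 1 h, SRB stain, Tris pH 10.5 solubilization, OD 540 nm. IC50 taken as the mean from dose-response curves.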

For experiment [2], the system named is OVCAR-5 (human). Briefly: Growth inhibition of human OVCAR-5 cells after 48 hrs by sulforhodamine B assay. Conditions: OVCAR-5, 48 h. (In general: Sulforhodamine B stains cellular protein and so reports cell mass.)
The subject of experiment [3] is PC-3. Briefly: Growth inhibition of human PC3 cells at 100 uM after 48 hrs by sulforhodamine B assay. In kind it is functional. Conditions: PC-3, 48 h, read-out: GI. The method, boiled down: as §1
For experiment [4], the system named is OVCAR-5 (human). The experiment is described as follows: Growth inhibition of human OVCAR-5 cells at 100 uM after 48 hrs by sulforhodamine B assay. The following applies: OVCAR-5, 48 h, read-out: GI.
Experiment [5] relates to IMR-32. Briefly: Growth inhibition of human IMR32 cells at 100 uM after 48 hrs by sulforhodamine B assay. Conditions: IMR-32, 48 h, read-out: GI. Format: functional. The method, boiled down:
as §1

The subject of experiment [6] is HEp-2. The experiment is described as follows: Growth inhibition of human Hep2 cells after 48 hrs by sulforhodamine B assay. In kind it is functional, cell-based. Conditions: HEp-2, 48 h. The method, boiled down:
as §1

The subject of experiment [7] is COLO 205. The experiment is described as follows: Growth inhibition of human COLO205 cells at 100 uM after 48 hrs by sulforhodamine B assay. Format: functional. Conditions: COLO 205, 48 h, read-out: GI. The method, boiled down: as §1
The subject of experiment [8] is HEp-2. The experiment is described as follows: Growth inhibition of human Hep2 cells at 100 uM after 48 hrs by sulforhodamine B assay. In kind it is functional. Conditions: HEp-2, 48 h, read-out: GI. The gist of the method: as §1
For experiment [9], the system named is IMR-32. Briefly: Growth inhibition of human IMR32 cells after 48 hrs by sulforhodamine B assay. In kind it is functional, cell-based. The following applies: IMR-32, 48 h. The gist of the method: as §1
Experiment [10] has as its system COLO 205. Briefly: Growth inhibition of human COLO205 cells after 48 hrs by sulforhodamine B assay. Format: functional, cell-based. The following applies: COLO 205, 48 h. The gist of the method:
as §1

Experiment [11] has as its system A549. Briefly: Growth inhibition of human A549 cells after 48 hrs by sulforhodamine B assay. Format: functional, cell-based. The following applies: A549, 48 h. The method, boiled down:
as §1

For experiment [12], the system named is A549. Briefly: Growth inhibition of human A549 cells at 100 uM after 48 hrs by sulforhodamine B assay. In kind it is functional. The following applies: A549, 48 h, read-out: GI. The gist of the method: as §1
Experiment [13] deals with OVCAR-3. Briefly: Growth inhibition of human OVCAR-3 cells at 20 uM after 48 hrs by sulforhodamine B assay. Format: functional. Conditions: OVCAR-3, 48 h, read-out: GI. The method, boiled down: (§2)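 Cells kept in RPMI-1640 with 10% FBS, penicillin and streptomycin; viability checked by trypan blue before use. Seeded at 1 × 10^4 cells/well, 24 h at 37 °C in 5% CO2, then compound (diluted in medium with gentamycin) added in quadruplicate for 48 h. Cells fixed with cold 50% TCA at 4 °C for 1 h, stained with 0.4% SRB, dye dissolved in 10 mM Tris pH 10.5, OD read at 540 nm.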

Experiment [14] deals with COLO 205. Briefly: Growth inhibition of human COLO205 cells at 20 uM after 48 hrs by sulforhodamine B assay. In kind it is functional. Conditions: COLO 205, 48 h, read-out: GI. The gist of the method:
as §2

Experiment [15] concerns PC-3. Briefly: Growth inhibition of human PC3 cells at 20 uM after 48 hrs by sulforhodamine B assay. In kind it is functional. Conditions: PC-3, 48 h, read-out: GI. The gist of the method: as §2

pIC50: −log10 of the molar value.

A word on the pIC50: it is the IC50 on a negative log10 scale, so that one unit is a factor of ten. With `O=c1c(C2N=C(c3ccccc3)SS2)coc2cc(Cl)c(F)cc12` (stereo unspecified), the pIC50 in experiment [1] is 4.24; in experiment [2], 4.21; in experiment [6], 4.01; in experiment [9], 4.25; in [10], < 4.00; in experiment [11] it was 4.03. For the same molecule, the inhibition of growth at 100 µM in [3] stood at 76%; in experiment [4] it was 75%; in [5], 80%; in experiment [7] it was 45%; in experiment [8], 52%; in experiment [12] it was 57%.
As for `O=c1c(C2N=C(c3ccccc3)SS2)coc2ccccc12` (stereo unspecified), the pIC50 in experiment [1] is < 4.00; in experiment [2] it was < 4.00; in [6], < 4.00; in experiment [9], 4.78; in experiment [10], < 4.00; in experiment [11], < 4.00. In addition, the inhibition of growth at 100 µM in experiment [3] amounted to 23%; in experiment [4], 11%; in experiment [5] it was 82%; in experiment [7], 18%; in [8], 48%; in experiment [12] it was 42%.
For the molecule `O=c1c(C2N=C(c3ccccc3)SS2)coc2ccc(F)cc12` (stereo unspecified), the pIC50 in [1] is < 4.00; in [2], < 4.00; in [6], 4.01; in [9], 4.84; in experiment [10], < 4.00; in experiment [11], 4.04. For the same molecule, the inhibition of growth at 100 µM in experiment [3] worked out at 32%; in experiment [4], 27%; in experiment [5] it was 75%; in experiment [7], 37%; in experiment [8], 51%; in [12], 55%.
With `O=c1c(C(=S)Nc2ccccc2)coc2ccc(F)cc12`, the pIC50 is < 4.00 in experiment [1]; < 4.00 in [2]; < 4.00 in [6]; 4.05 in experiment [9]; < 4.00 in [10]; 4.14 in experiment [11]. Moreover, the inhibition of growth at 100 µM in experiment [3] came out at 45%; in [4] it was 49%; in experiment [5], 59%; in experiment [7], 26%; in experiment [8], 32%; in [12] it was 70%.
Consider `O=c1c(C2N=C(c3ccccc3)SS2)coc2cc(Cl)c(Cl)cc12` (stereo unspecified), for which the pIC50 in [1] was 4.22; in experiment [2], 4.19; in [6], 4.01; in experiment [9] it was 4.24; in experiment [10], < 4.00; in experiment [11] it was 4.02. Further, the inhibition of growth at 100 µM in experiment [3] came out at 70%; in experiment [4], 68%; in experiment [5] it was 77%; in [7] it was 50%; in [8], 51%; in experiment [12], 52%.
With `O=c1c(C(=S)Nc2ccccc2)coc2ccccc12`, the pIC50 in [1] is 4.22; in [2], 4.06; in experiment [6], < 4.00; in experiment [9], 4.02; in experiment [10], 4.14; in [11], 4.28. In addition, the inhibition of growth at 100 µM in experiment [3] is 63%; in experiment [4], 58%; in experiment [5], 53%; in experiment [7] it was 71%; in experiment [8], 32%; in [12], 79%.
As for `O=c1c(C2N=C(c3ccccc3)SS2)coc2cc(Cl)ccc12` (stereo unspecified), the pIC50 was 4.42 in [1]; 4.98 in experiment [2]; < 4.00 in [6]; 4.02 in experiment [9]; 4.12 in experiment [10]; 4.24 in experiment [11]. Further, the inhibition of growth at 100 µM in [3] came out at 81%; in experiment [4] it was 91%; in [5] it was 53%; in experiment [7], 57%; in [8], 31%; in experiment [12] it was 76%.
On to `O=c1c(C2N=C(c3ccccc3)SS2)coc2ccc(Cl)cc12` (stereo unspecified), for which the pIC50 in experiment [1] is 4.28; in [2], 4.18; in experiment [6] it was 4.13; in experiment [9], 5.00; in experiment [10] it was < 4.00; in experiment [11] it was 4.15. The inhibition of growth at 100 µM in [3] amounted to 62%; in [4], 71%; in experiment [5] it was 92%; in experiment [7], 12%; in [8] it was 69%; in experiment [12], 73%.
`O=c1c(C(=S)Nc2ccccc2)coc2cc(Cl)c(Cl)cc12`: the pIC50 in experiment [1] is 4.02; in [2], < 4.00; in [6] it was < 4.00; in experiment [9], 4.05; in [10], < 4.00; in experiment [11], 4.15. Besides, the inhibition of growth at 100 µM worked out at 16% in [3]; 2% in experiment [4]; 18% in [5]; 16% in [7]; 4% in experiment [8]; 3% in experiment [12].
With `Cc1ccc2occ(C3N=C(c4ccccc4)SS3)c(=O)c2c1` (stereo unspecified), the pIC50 is < 4.00 in experiment [1]; 4.03 in experiment [2]; < 4.00 in experiment [6]; 4.15 in experiment [9]; < 4.00 in experiment [10]; 4.18 in [11]. Besides, the inhibition of growth at 100 µM stood at 40% in [3]; 54% in [4]; 53% in experiment [5]; 32% in [7]; 43% in [8]; 67% in [12].
Turning to `O=c1[nH]cc(F)c(=O)[nH]1` [FLUOROURACIL], the values for the inhibition of growth at 20 µM in [13], in experiment [14] and in experiment [15] were 26%, 12% and 20%, respectively. The molecule further had a pIC50 in [10] of 4.68.
Turning to `O=c1c(C(=S)Nc2ccccc2)coc2cc(Cl)ccc12`, the pIC50 was 4.04 in experiment [1]; < 4.00 in experiment [2]; < 4.00 in [6]; 4.03 in [9]; < 4.00 in experiment [10]; 4.20 in [11]. For the same molecule, the inhibition of growth at 100 µM in experiment [3] came out at 55%; in experiment [4] it was 47%; in experiment [5], 56%; in experiment [7] it was 38%; in [8] it was 41%; in experiment [12] it was 66%.
